Experiments:
Details in all cases: stereoisomer not certain
OR8U9 (Homo sapiens) = OR8U9 (Homo sapiens) (UniProt P0C7N5)
In short: (§1)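 Whether a receptor–molecule pair is responsive (active) rests on the original authors' judgment that its measured signal was statistically different from baseline. Pairs without that judgment are non-responsive (inactive). Sources used varied assay methods, commonly transient luciferase assays in mammalian cell lines.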

OR9A2 (Homo sapiens) = OR9A2 (Homo sapiens) (UniProt Q8NGT5)
In short: as §1

OR9A4 (Homo sapiens) = OR9A4 (Homo sapiens) (UniProt Q8NGU2)
In short: as §1

OR9G1 (Homo sapiens) = OR9G1 (Homo sapiens) (UniProt Q8NH87)
In short: as §1

OR9G4 (Homo sapiens) = OR9G4 (Homo sapiens) (UniProt Q8NGQ1)
In short: as §1

OR8U9 T2A Q3H Q293R = tested on: OR8U9 T2A Q3H Q293R
In short: as §1

OR8U9 = tested on: OR8U9
In short: as §1

OR9A2 C304Y = tested on: OR9A2 C304Y
In short: as §1

OR9G4 H6Y N206D V222A = tested on: OR9G4 H6Y N206D V222A
In short: as §1

OR9G4 N206D V222A = tested on: OR9G4 N206D V222A
In short: as §1

Measured: odorant receptor agonist call;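 further: active if original authors judged signal statistically different from baseline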

Chain of OR9A2 (Homo sapiens) (Q8NGT5 whole entry): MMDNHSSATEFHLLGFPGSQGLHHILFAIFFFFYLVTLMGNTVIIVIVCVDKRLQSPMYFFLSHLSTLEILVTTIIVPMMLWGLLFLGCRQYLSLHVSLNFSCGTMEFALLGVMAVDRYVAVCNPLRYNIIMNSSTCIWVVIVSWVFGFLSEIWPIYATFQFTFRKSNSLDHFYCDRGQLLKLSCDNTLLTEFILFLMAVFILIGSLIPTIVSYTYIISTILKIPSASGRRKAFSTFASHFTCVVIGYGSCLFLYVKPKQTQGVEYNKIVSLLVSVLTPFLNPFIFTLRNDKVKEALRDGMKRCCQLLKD
Chain of OR9A4 (Homo sapiens) (Q8NGU2 whole entry): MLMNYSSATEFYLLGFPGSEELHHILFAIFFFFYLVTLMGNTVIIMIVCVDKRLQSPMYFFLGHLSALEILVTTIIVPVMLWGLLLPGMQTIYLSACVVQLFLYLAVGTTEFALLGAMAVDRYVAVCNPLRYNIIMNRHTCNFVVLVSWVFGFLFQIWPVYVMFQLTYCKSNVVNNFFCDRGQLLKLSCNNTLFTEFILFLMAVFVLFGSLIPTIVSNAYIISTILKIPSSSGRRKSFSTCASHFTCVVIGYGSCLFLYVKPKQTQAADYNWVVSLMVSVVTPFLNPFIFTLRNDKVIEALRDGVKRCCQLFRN
Chain of OR9G4 (Homo sapiens) (Q8NGQ1 whole entry): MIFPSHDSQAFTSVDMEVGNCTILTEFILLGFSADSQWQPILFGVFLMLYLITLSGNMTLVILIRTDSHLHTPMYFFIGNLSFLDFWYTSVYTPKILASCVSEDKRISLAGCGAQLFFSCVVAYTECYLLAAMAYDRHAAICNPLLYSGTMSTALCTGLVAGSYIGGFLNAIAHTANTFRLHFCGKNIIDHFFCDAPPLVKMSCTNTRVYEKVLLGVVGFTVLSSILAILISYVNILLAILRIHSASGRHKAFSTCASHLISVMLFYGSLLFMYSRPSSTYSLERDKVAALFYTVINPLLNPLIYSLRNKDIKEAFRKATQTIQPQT
Chain of OR9G1 (Homo sapiens) (Q8NH87 whole entry): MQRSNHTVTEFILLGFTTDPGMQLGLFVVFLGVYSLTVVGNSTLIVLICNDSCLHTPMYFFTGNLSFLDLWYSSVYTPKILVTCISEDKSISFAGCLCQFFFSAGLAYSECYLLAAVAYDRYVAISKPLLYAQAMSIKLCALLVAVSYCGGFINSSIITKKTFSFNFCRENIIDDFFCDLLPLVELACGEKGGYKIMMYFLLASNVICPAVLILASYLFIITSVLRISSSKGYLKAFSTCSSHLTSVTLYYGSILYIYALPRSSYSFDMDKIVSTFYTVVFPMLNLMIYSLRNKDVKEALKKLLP
Chain of OR8U9 (Homo sapiens) (P0C7N5 whole entry): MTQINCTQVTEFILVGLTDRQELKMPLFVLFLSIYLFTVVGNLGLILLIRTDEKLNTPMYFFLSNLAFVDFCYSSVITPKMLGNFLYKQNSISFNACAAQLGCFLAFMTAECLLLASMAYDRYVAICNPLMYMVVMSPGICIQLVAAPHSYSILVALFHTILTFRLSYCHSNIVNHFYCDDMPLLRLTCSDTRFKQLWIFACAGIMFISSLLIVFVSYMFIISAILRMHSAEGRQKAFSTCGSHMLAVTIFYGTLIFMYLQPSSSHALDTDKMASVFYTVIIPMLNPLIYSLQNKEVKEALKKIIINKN
Chain of OR8U9 (as listed by the source): as the sequence (P0C7N5 whole entry) above, with Q293R counted along it
Chain of OR9A2 C304Y (as listed by the source, stated change not applied): as the sequence (Q8NGT5 whole entry) above, with C304Y counted along it

Cc1c([N+](=O)[O-])c(C)c([N+](=O)[O-])c(C(C)(C)C)c1[N+](=O)[O-]
inactive: OR8U9 (Homo sapiens) | OR9A2 (Homo sapiens) | OR9A4 (Homo sapiens) | OR9G1 (Homo sapiens) | OR9G4 (Homo sapiens)

C=CCOC(=O)Cc1ccccc1
inactive: OR8U9 (Homo sapiens) | OR8U9 T2A Q3H Q293R | OR8U9 | OR9A2 (Homo sapiens) | OR9A2 C304Y | OR9A4 (Homo sapiens) | OR9G1 (Homo sapiens) | OR9G4 (Homo sapiens) | OR9G4 H6Y N206D V222A | OR9G4 N206D V222A

— the M2OR odorant receptor database
